This is an account of results in ChEMBL document CHEMBL1949533, “Novel molecular combination deriving from natural aminoacids and polyphenols: Design, synthesis and free-radical scavenging activities” (Eur J Med Chem, 2012).

Test [1] concerns Radical scavenging activity. Kind of test: Antioxidant activity assessed as DPPH free radical scavenging activity by UV-Vis spectrophotometry. The class given is functional. In a few lines: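 DPPH methanolic solution (1.5 mL) mixed with 0.750 mL compound solution at 1, 0.5, 0.25, 0.125 and 0.0625 mg/mL; absorbance decrease read at 517 nm and % remaining DPPH radical calculated. IC50 (concentration halving initial DPPH) derived by regression across concentrations, expressed as nmol/mL.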

A short description of test [2]: Antioxidant activity assessed as trolox equivalents ratio of AAPH radical scavenging activity after 30 mins by ORAC-fluorescein assay. Type of test: functional. In a few lines: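 Compounds dissolved in PBS immediately before use, pH 7.4; fluorescein quenching initiated by AAPH, fluorescence (excitation 485 nm) read at 37 °C every 5 min up to 30 min. Net area under fluorescein decay curve (blank minus sample) converted to Trolox equivalents via 10–50 µM Trolox calibration; three replicates.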

`COC(=O)[C@H](CCSC)NC(=O)/C=C/c1ccc(O)c(O)c1`: the IC50 in test [1] is 25 µM. In test [2], the Ratio was found to be 2.3.

Consider `O=C(O)/C=C/c1ccc(O)c(O)c1` [CAFFEIC ACID], for which, in test [1], the IC50 is 41 µM. The Ratio in test [2] is 2.7.

As to `CSCC[C@H](NC(=O)/C=C/c1ccc(O)c(O)c1)C(=O)NCCc1ccc(O)c(O)c1`, the IC50 in test [1] was 23 µM. In addition, in test [2], the Ratio was found to be 3.38.

As for `COC(=O)[C@H](CS)NC(=O)c1cc(OC)c(O)c(OC)c1`, in test [1], the IC50 was 143 µM.

For the compound `COC(=O)[C@H](CS)NC(=O)/C=C/c1ccc(O)c(OC)c1`, the half-inhibitory concentration (IC50) in test [1] turned out to be 84 µM. For the same compound, in test [2], the Ratio was 1.4.

Turning to `COC(=O)[C@H](CS)NC(=O)/C=C/c1cc(OC)c(O)c(OC)c1`, the IC50 in test [1] turned out to be 76 µM. Further, the Ratio in test [2] was found to be 1.3.

`O=C(Cc1ccc(O)c(O)c1)N[C@@H](CS)C(=O)NCCc1ccc(O)c(O)c1`: the IC50 in test [1] came out at 20 µM. Also, the Ratio in test [2] turned out to be 1.77.

Turning to `CSCC[C@H](NC(=O)Cc1ccc(O)c(O)c1)C(=O)NCCc1ccc(O)c(O)c1`, the IC50 in test [1] came to 68 µM. Further, in test [2], the Ratio was 1.24.

In the case of `COC(=O)[C@H](CCSC)NC(=O)Cc1ccc(O)c(O)c1`, the IC50 in test [1] stood at 48 µM. Moreover, in test [2], the Ratio is 3.6.

With `COC(=O)[C@H](CS)NC(=O)/C=C/c1ccccc1O`, in test [1], the IC50 was 150 µM.

For `O=C(/C=C/c1ccc(O)c(O)c1)N[C@@H](Cc1ccc(O)cc1)C(=O)NCCc1ccc(O)c(O)c1`, the IC50 in test [1] turned out to be 32 µM. The Ratio in test [2] is 2.79.

As for `COC(=O)[C@@H](N)Cc1ccc(O)cc1.Cl`, the IC50 in test [1] was above 1280 µM. Moreover, the Ratio in test [2] was 3.9.

Take `Cc1c(C)c2c(c(C)c1O)CCC(C)(C(=O)O)O2` (racemic) [TROLOX]: in test [1], the IC50 was 55 µM.

Turning to `COC(=O)[C@H](Cc1ccc(O)cc1)NC(=O)Cc1ccc(O)c(O)c1`, the IC50 in test [1] was determined as 44 µM. Besides, the Ratio in test [2] stood at 4.8.

As to `COC(=O)[C@H](CS)NC(=O)/C=C/c1cccc(O)c1`, in test [1], the IC50 came out at 185 µM.

As for `COC(=O)[C@H](CS)NC(=O)Cc1ccc(O)c(O)c1`, the IC50 in test [1] worked out at 29 µM. Besides, in test [2], the Ratio stood at 3.

Turning to `COC(=O)[C@H](Cc1ccc(O)cc1)NC(=O)/C=C/c1ccc(O)c(O)c1`, the IC50 in test [1] turned out to be 30 µM. In addition, the Ratio in test [2] was determined as 3.4.

In the case of `COC(=O)[C@H](CS)NC(=O)/C=C/c1ccc(O)cc1`, in test [1], the IC50 turned out to be 148 µM.

As for `COC(=O)[C@@H](N)CCSC.Cl` [METHIONINE METHYL ESTER HYDROCHLORIDE], in test [1], the IC50 was above 1250 µM. Moreover, the Ratio in test [2] was determined as 0.8.

`COC(=O)[C@H](CS)NC(=O)Cc1ccc(O)c(OC)c1`: the IC50 in test [1] was determined as 82 µM. For the same compound, the Ratio in test [2] was determined as 2.4.

With `O=C(/C=C/c1ccc(O)c(O)c1)N[C@@H](CS)C(=O)NCCc1ccc(O)c(O)c1`, the IC50 in test [1] came out at 26 µM. For the same compound, the Ratio in test [2] stood at 0.855.

For the compound `COC(=O)[C@H](CS)NC(=O)/C=C/c1ccc(O)c(O)c1`, the IC50 in test [1] worked out at 22 µM. For the same compound, in test [2], the Ratio was 1.4.

As to `COC(=O)[C@@H](N)CS.Cl`, in test [1], the IC50 turned out to be 123 µM. Further, the Ratio in test [2] came out at 0.3.

On to `O=C(O)Cc1ccc(O)c(O)c1` [3,4-DIHYDROXYPHENYLACETIC ACID], for which the IC50 in test [1] was found to be 26 µM. In addition, the Ratio in test [2] worked out at 4.2.

Take `O=C(Cc1ccc(O)c(O)c1)N[C@@H](Cc1ccc(O)cc1)C(=O)NCCc1ccc(O)c(O)c1`: the IC50 in test [1] stood at 32 µM. Also, the Ratio in test [2] is 3.82.
